Active and inactive are the calls of the source. The calls are words filed in the database; no cut-off is given here.
Tests used:
[1] = system: Enterococcus faecalis; experiment: Antibacterial activity against non-beta-lactamase producing Enterococcus faecalis ATCC 29212 after 48 hrs by microdilution broth method; format: functional, organism-based
Summary of the method: (§1)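 Broth microdilution followed CLSI guidelines. Compound was dissolved in 95% ethanol, diluted at least 10-fold into Mueller-Hinton broth, then serially two-fold diluted from 500 to 15.6 μg/mL. Actively growing culture was added at 5 × 10^5 cells/mL. Plates ran 48 h at 37 °C, scored for visible growth at 24 and 48 h. MIC was the lowest concentration without growth. For MBC, 10 μL from each clear well was plated on MH agar. Controls were ethanol and penicillin. Triplicate.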

[2] = system: Staphylococcus aureus; experiment: Antibacterial activity against non-beta-lactamase producing Staphylococcus aureus ATCC 25923 at 10 ug/disc after overnight incubation by disc diffusion assay; format: functional, organism-based
Summary of the method: (§2)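 Isolates were held at −80 °C. Five colonies were suspended in Mueller-Hinton broth to a 0.5 McFarland density and swabbed onto MH agar. Discs carried 10 μg compound, applied in methanol and dried at room temperature. Plates were incubated overnight at 37 °C, and the zone of inhibition was measured in mm from the disc edge. Controls were methanol-only and penicillin discs. Run blinded, in triplicate.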

[3] = system: Pseudomonas aeruginosa; experiment: Antibacterial activity against non-beta-lactamase producing Pseudomonas aeruginosa ATCC 27853 at 10 ug/disc after overnight incubation by disc diffusion assay; format: functional, organism-based; summary of the method: as §2
[4] = system: Staphylococcus aureus; experiment: Antibacterial activity against non-beta-lactamase producing Staphylococcus aureus ATCC 25923 after 48 hrs by microdilution broth method; format: functional, organism-based; summary of the method: as §1
[5] = system: Pseudomonas aeruginosa; experiment: Antibacterial activity against non-beta-lactamase producing Pseudomonas aeruginosa ATCC 27853 after 48 hrs by microdilution broth method; format: functional, organism-based; summary of the method: as §1
[6] = system: Moraxella catarrhalis; experiment: Antibacterial activity against beta-lactamase producing Moraxella catarrhalis isolate 2 at 10 ug/disc after overnight incubation by disc diffusion assay; format: functional; conditions: for zone of inhibition at 10 µg/disc: read-out: IZ; summary of the method: as §2
[7] = system: Moraxella catarrhalis; experiment: Antibacterial activity against beta-lactamase producing Moraxella catarrhalis isolate 1 at 10 ug/disc after overnight incubation by disc diffusion assay; format: functional; conditions: for zone of inhibition at 10 µg/disc: read-out: IZ; summary of the method: as §2
[8] = system: Moraxella catarrhalis; experiment: Antibacterial activity against beta-lactamase producing Moraxella catarrhalis isolate 5 at 10 ug/disc after overnight incubation by disc diffusion assay; format: functional; conditions: for zone of inhibition at 10 µg/disc: read-out: IZ; summary of the method: as §2
[9] = system: Escherichia coli; experiment: Antibacterial activity against non-beta-lactamase producing Escherichia coli ATCC 25922 at 10 ug/disc after overnight incubation by disc diffusion assay; format: functional, organism-based; summary of the method: as §2
[10] = system: Enterococcus faecalis; experiment: Antibacterial activity against non-beta-lactamase producing Enterococcus faecalis ATCC 29212 at 10 ug/disc after overnight incubation by disc diffusion assay; format: functional, organism-based; summary of the method: as §2
[11] = system: Escherichia coli; experiment: Antibacterial activity against non-beta-lactamase producing Escherichia coli ATCC 25922 after 48 hrs by microdilution broth method; format: functional, organism-based; summary of the method: as §1
[12] = system: Moraxella catarrhalis; experiment: Antibacterial activity against beta-lactamase producing Moraxella catarrhalis isolate 3 at 10 ug/disc after overnight incubation by disc diffusion assay; format: functional; summary of the method: as §2
[13] = system: Moraxella catarrhalis; experiment: Antibacterial activity against beta-lactamase producing Moraxella catarrhalis isolate 4 at 10 ug/disc after overnight incubation by disc diffusion assay; format: functional; conditions: for zone of inhibition at 10 µg/disc: read-out: IZ; summary of the method: as §2
[14] = system: Moraxella catarrhalis; experiment: Antibacterial activity against beta-lactamase producing Moraxella catarrhalis isolate 6 at 500 ug/ml after overnight incubation by disc diffusion assay; format: functional, organism-based
[15] = system: Moraxella catarrhalis; experiment: Antibacterial activity against beta-lactamase producing Moraxella catarrhalis isolate 4 at 500 ug/ml after overnight incubation by disc diffusion assay; format: functional, organism-based
[16] = system: Moraxella catarrhalis; experiment: Antibacterial activity against beta-lactamase producing Moraxella catarrhalis isolate 2 at 500 ug/ml after overnight incubation by disc diffusion assay; format: functional, organism-based
[17] = system: Moraxella catarrhalis; experiment: Antibacterial activity against beta-lactamase producing Moraxella catarrhalis isolate 3 at 500 ug/ml after overnight incubation by disc diffusion assay; format: functional, organism-based
[18] = system: Mycobacterium tuberculosis; experiment: Antimycobacterial activity against wild type Mycobacterium tuberculosis H37Rv at 200 ug/ml by Alamar blue assay; format: functional, organism-based
[19] = system: Moraxella catarrhalis; experiment: Antibacterial activity against beta-lactamase producing Moraxella catarrhalis isolate 5 at 500 ug/ml after overnight incubation by disc diffusion assay; format: functional, organism-based

CCC(C=O)(CC)SSC(C=O)(CC)CC
Activity [1]: inactive
Activity [2]: inactive
Activity [3]: inactive
Activity [4]: inactive
Activity [5]: inactive
zone of inhibition at 10 µg/disc [6]: 10 mm
zone of inhibition at 10 µg/disc [7]: 10 mm
zone of inhibition at 10 µg/disc [8]: 10 mm
Activity [9]: inactive
Activity [10]: inactive
Activity [11]: inactive
inhibition zone (IZ) [12]: inactive
zone of inhibition at 10 µg/disc [13]: 5 mm

CCC(S)(CC)CO
Activity [1]: inactive
Activity [2]: inactive
Activity [3]: inactive
Activity [4]: inactive
Activity [5]: inactive
zone of inhibition at 10 µg/disc [6]: 3 mm
zone of inhibition at 10 µg/disc [7]: 5 mm
zone of inhibition at 10 µg/disc [8]: 12 mm
Activity [9]: inactive
Activity [10]: inactive
Activity [11]: inactive
inhibition zone (IZ) [12]: inactive
zone of inhibition at 10 µg/disc [13]: 3 mm

CCOC(=O)CN1C(=O)C(OC)C1C(CC)(CC)SSC(C=O)(CC)CC (racemic)
antibacterial activity (active/not active) [14]: Active
Activity [1]: inactive
Activity [2]: inactive
Activity [3]: inactive
antibacterial activity (active/not active) [15]: Active
Activity [4]: inactive
Activity [5]: inactive
inhibition zone (IZ) [6]: inactive
antibacterial activity (active/not active) [16]: Active
zone of inhibition at 10 µg/disc [7]: 20 mm
zone of inhibition at 10 µg/disc [8]: 3 mm
Activity [9]: inactive
antibacterial activity (active/not active) [17]: Active
Activity [10]: inactive
antimycobacterial activity (active/not active) [18]: Active
Activity [11]: inactive
antibacterial activity (active/not active) [19]: Active
inhibition zone (IZ) [12]: inactive
inhibition zone (IZ) [13]: inactive

CCOC(=O)CN1C(=O)C(OC)C1C(C)(C)SSC (racemic)
antibacterial activity (active/not active) [14]: Active
Activity [1]: inactive
Activity [2]: inactive
Activity [3]: inactive
antibacterial activity (active/not active) [15]: Active
Activity [4]: inactive
Activity [5]: inactive
inhibition zone (IZ) [6]: inactive
antibacterial activity (active/not active) [16]: Active
inhibition zone (IZ) [7]: inactive
inhibition zone (IZ) [8]: inactive
Activity [9]: inactive
antibacterial activity (active/not active) [17]: Active
Activity [10]: inactive
antimycobacterial activity (active/not active) [18]: Active
Activity [11]: inactive
antibacterial activity (active/not active) [19]: Active
inhibition zone (IZ) [12]: inactive
inhibition zone (IZ) [13]: inactive

CCOC(=O)CN1C(=O)C(OC)C1C(S)(CC)CC (racemic)
antibacterial activity (active/not active) [14]: inactive
Activity [1]: inactive
Activity [2]: inactive
Activity [3]: inactive
antibacterial activity (active/not active) [15]: inactive
Activity [4]: inactive
Activity [5]: inactive
antibacterial activity (active/not active) [16]: inactive
Activity [9]: inactive
antibacterial activity (active/not active) [17]: inactive
Activity [10]: inactive
antimycobacterial activity (active/not active) [18]: inactive
Activity [11]: inactive
antibacterial activity (active/not active) [19]: inactive

Nc1ccc(SC2CC(=O)N2)cc1 (racemic)
antibacterial activity (active/not active) [14]: Active
Activity [1]: inactive
Activity [2]: inactive
Activity [3]: inactive
antibacterial activity (active/not active) [15]: Active
Activity [4]: inactive
Activity [5]: inactive
antibacterial activity (active/not active) [16]: Active
Activity [9]: inactive
antibacterial activity (active/not active) [17]: Active
Activity [10]: inactive
antimycobacterial activity (active/not active) [18]: Active
Activity [11]: inactive
antibacterial activity (active/not active) [19]: Active

O=C1CC(SCCCO)N1 (racemic)
antibacterial activity (active/not active) [14]: inactive
Activity [1]: inactive
Activity [2]: inactive
Activity [3]: inactive
antibacterial activity (active/not active) [15]: inactive
Activity [4]: inactive
Activity [5]: inactive
antibacterial activity (active/not active) [16]: inactive
Activity [9]: inactive
antibacterial activity (active/not active) [17]: inactive
Activity [10]: inactive
antimycobacterial activity (active/not active) [18]: inactive
Activity [11]: inactive
antibacterial activity (active/not active) [19]: inactive

O=C1CC(SCCO)N1 (racemic)
antibacterial activity (active/not active) [14]: inactive
Activity [1]: inactive
Activity [2]: inactive
Activity [3]: inactive
antibacterial activity (active/not active) [15]: inactive
Activity [4]: inactive
Activity [5]: inactive
antibacterial activity (active/not active) [16]: inactive
Activity [9]: inactive
antibacterial activity (active/not active) [17]: inactive
Activity [10]: inactive
antimycobacterial activity (active/not active) [18]: inactive
Activity [11]: inactive
antibacterial activity (active/not active) [19]: inactive

O=C1CC(Sc2ccc(S)cc2)N1S(=O)(=O)O (racemic)
antibacterial activity (active/not active) [14]: Active
Activity [1]: inactive
Activity [2]: inactive
Activity [3]: inactive
antibacterial activity (active/not active) [15]: Active
Activity [4]: inactive
Activity [5]: inactive
antibacterial activity (active/not active) [16]: Active
Activity [9]: inactive
antibacterial activity (active/not active) [17]: Active
Activity [10]: inactive
antimycobacterial activity (active/not active) [18]: Active
Activity [11]: inactive
antibacterial activity (active/not active) [19]: Active

O=C1CC(Sc2ccccc2)N1 (racemic)
antibacterial activity (active/not active) [14]: inactive
Activity [1]: inactive
Activity [2]: inactive
Activity [3]: inactive
antibacterial activity (active/not active) [15]: inactive
Activity [4]: inactive
Activity [5]: inactive
inhibition zone (IZ) [6]: inactive
antibacterial activity (active/not active) [16]: inactive
inhibition zone (IZ) [7]: inactive
inhibition zone (IZ) [8]: inactive
Activity [9]: inactive
antibacterial activity (active/not active) [17]: inactive
Activity [10]: inactive
antimycobacterial activity (active/not active) [18]: inactive
Activity [11]: inactive
antibacterial activity (active/not active) [19]: inactive
inhibition zone (IZ) [12]: inactive
inhibition zone (IZ) [13]: inactive

O=C1CC(Sc2ccccc2)N1S(=O)(=O)O (racemic)
Activity [1]: inactive
Activity [2]: inactive
Activity [3]: inactive
Activity [4]: inactive
Activity [5]: inactive
inhibition zone (IZ) [6]: inactive
inhibition zone (IZ) [7]: inactive
inhibition zone (IZ) [8]: inactive
Activity [9]: inactive
Activity [10]: inactive
Activity [11]: inactive
inhibition zone (IZ) [12]: inactive
inhibition zone (IZ) [13]: inactive

O=C1CC(Sc2cccs2)N1S(=O)(=O)O (racemic)
antibacterial activity (active/not active) [14]: Active
Activity [1]: inactive
Activity [2]: inactive
Activity [3]: inactive
antibacterial activity (active/not active) [15]: Active
Activity [4]: inactive
Activity [5]: inactive
inhibition zone (IZ) [6]: inactive
antibacterial activity (active/not active) [16]: Active
inhibition zone (IZ) [7]: inactive
inhibition zone (IZ) [8]: inactive
Activity [9]: inactive
antibacterial activity (active/not active) [17]: Active
Activity [10]: inactive
antimycobacterial activity (active/not active) [18]: Active
Activity [11]: inactive
antibacterial activity (active/not active) [19]: Active
inhibition zone (IZ) [12]: inactive
inhibition zone (IZ) [13]: inactive
